This is an account of results in ChEMBL document CHEMBL5107974, “Design, synthesis, and biological evaluation of new thalidomide-donepezil hybrids as neuroprotective agents targeting cholinesterases and neuroinflammation” (RSC Med Chem, 2022).

Structures are written as SMILES. Calls of active or inactive are those of the source. No cut-off for these calls is given here.

Data set [1] has as its target Acetylcholinesterase (Electrophorus electricus) (UniProt O42275). Description: Inhibition of electric eel AChE using […] as a substrate at 30 uM incubated for 10 mins by DTNB reagent based Ellman's method. The method, boiled down: (§1)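 Ellman method in Tris-HCl 0.02 M pH 7.5 with BSA, inhibitor at 30 uM final, DMSO 0.2% vehicle as negative control. Enzyme (eeAChE or equine serum BuChE) with DTNB preincubated 10 min at room temperature; acetylthiocholine or butyrylthiocholine iodide added, absorbance at 415 nm after 10 min. Activity as % of DMSO control, blank-corrected; triplicate.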
For orientation: Ellman's reagent forms a yellow product with free thiols.

The target in data set [2] is Cholinesterase (Equus caballus) (UniProt P81908). The data set can be described thus: Inhibition of equine serum BuChE using S-butyrylthiocholine iodide as a substrate at 30 uM incubated for 10 mins by DTNB reagent based Ellman's method. Format: cell-free. Put shortly: as §1
Sequence of Cholinesterase (Equus caballus) (P81908 whole entry): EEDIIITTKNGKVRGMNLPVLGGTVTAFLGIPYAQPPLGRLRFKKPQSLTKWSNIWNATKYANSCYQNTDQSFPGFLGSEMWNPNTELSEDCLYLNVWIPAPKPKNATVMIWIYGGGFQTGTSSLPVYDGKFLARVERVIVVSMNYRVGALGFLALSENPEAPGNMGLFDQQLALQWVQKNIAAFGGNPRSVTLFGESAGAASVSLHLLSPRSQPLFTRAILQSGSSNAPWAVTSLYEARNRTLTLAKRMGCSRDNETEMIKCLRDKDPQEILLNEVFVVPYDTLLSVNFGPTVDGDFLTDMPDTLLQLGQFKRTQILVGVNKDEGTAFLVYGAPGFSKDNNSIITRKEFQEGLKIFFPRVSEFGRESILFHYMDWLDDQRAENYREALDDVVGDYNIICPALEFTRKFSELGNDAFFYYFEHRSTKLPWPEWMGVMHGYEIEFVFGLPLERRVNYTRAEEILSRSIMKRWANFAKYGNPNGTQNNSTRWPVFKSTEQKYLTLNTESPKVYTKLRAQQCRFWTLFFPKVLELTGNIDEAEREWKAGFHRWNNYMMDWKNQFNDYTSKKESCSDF
Data set [3] concerns THP-1. Description: Anti-inflammatory activity in human THP-1 cells assessed as inhibition of LPS-induced IL-1beta expression at 10 uM incubated for 24 hrs by RT-PCR analysis. Format: functional. The method, boiled down: (§2)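 THP-1 monocytes differentiated to microglia-like cells with PMA 5 ng mL-1 for 24 h, then exposed 24 h to LPS 1 ug mL-1 together with compound (10 uM). RNA extracted; expression by quantitative RT-PCR, relative quantification by 2^-ΔΔCt with untreated cells as control. Mean ± SEM of three independent experiments.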

Data set [4] concerns THP-1. The data set can be described thus: Anti-inflammatory activity in human THP-1 cells assessed as inhibition of LPS-induced iNOS expression at 10 uM incubated for 24 hrs by RT-PCR analysis. Format: functional. Put shortly: as §2
In the next data set the target is Acetylcholinesterase (Electrophorus electricus, UniProt O42275). The data set can be described thus: Inhibition of electric eel AChE using […] as a substrate incubated for 10 mins by DTNB reagent based Ellman's method.
Sequence of Acetylcholinesterase (O42275 whole entry): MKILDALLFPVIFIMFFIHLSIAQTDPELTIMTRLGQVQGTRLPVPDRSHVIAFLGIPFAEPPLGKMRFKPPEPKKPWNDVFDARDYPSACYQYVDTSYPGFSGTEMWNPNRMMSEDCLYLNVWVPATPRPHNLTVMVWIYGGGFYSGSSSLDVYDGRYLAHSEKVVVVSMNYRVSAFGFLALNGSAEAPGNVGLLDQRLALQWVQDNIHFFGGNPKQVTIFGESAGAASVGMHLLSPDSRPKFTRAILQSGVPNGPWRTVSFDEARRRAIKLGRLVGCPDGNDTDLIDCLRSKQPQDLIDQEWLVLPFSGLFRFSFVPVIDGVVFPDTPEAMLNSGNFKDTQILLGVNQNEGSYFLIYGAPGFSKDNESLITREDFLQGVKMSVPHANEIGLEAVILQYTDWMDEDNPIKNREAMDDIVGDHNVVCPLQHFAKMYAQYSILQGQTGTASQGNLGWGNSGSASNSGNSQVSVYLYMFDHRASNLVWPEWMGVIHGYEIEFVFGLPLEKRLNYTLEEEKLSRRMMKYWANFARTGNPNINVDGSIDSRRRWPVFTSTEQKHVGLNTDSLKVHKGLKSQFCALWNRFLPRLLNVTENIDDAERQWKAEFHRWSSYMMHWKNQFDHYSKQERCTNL
The nature of data set [5]: Permeability of compound in PBS buffer at pH 7.4 by PAMPA-BBB assay. Conditions: read-out: permeability. Format: ADME. The method, boiled down: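 PAMPA-BBB: compound dissolved in ethanol, diluted with PBS pH 7.4 and filtered, then added in triplicate to a donor filter coated with porcine brain polar lipid (20 mg/mL in dodecane). Acceptor was PBS pH 7.4:ethanol (70:30). Incubated 2 h 45 min at about 25 °C, humidified. Donor and acceptor concentrations read by UV; compounds classed BBB+ or BBB−.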
For orientation: PAMPA measures passive passage across an artificial lipid membrane.

Data set [6] in a line: Permeability of compound in PBS buffer at pH 6.6 by PAMPA-GIT assay. It is filed as ADME. The method, boiled down: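 PAMPA-GIT: 10 μM compound in PBS pH 6.6 as donor, filter coated with soy L-α-phosphatidylcholine (20 mg/mL in dodecane). Acceptor was PBS pH 7.4:DMSO (95:5). Plates shaken at 50 rpm for 8 h at room temperature. Run in triplicate; absorbed fraction (Fa%) classed high, medium or low.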

The test system of data set [7] is SH-SY5Y. The data set can be described thus: Neuronal plasticity in human SH-SY5Y cells assessed as increase in SYP gene expression at 10 uM incubated for 24 hrs by RT-PCR analysis. Format: functional, cell-based. Put shortly: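 SH-SY5Y cells grown in DMEM with 10% FBS and differentiated with retinoic acid (10 μM) for 6 days. Compound 10 μM for 24 h. RNA extracted, SYP mRNA measured by quantitative RT-PCR, relative quantity by 2^-ΔΔCt against untreated cells. Three independent experiments, mean ± SEM, Student's t-test.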

Data set [8] has as its system Rattus norvegicus. Description: Anti-inflammatory activity in LPS-induced Wistar rat assessed as increase in food intake at po dosed measured upto 24 hrs. Format: functional, organism-based. Put shortly: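 Adult male Wistar rats (n = 7 per group), housed individually; overnight 8 h fast, then food removed 2 h on the test day. Vehicle or compound was given by gavage, then LPS or saline intraperitoneally. Pre-weighed pelleted feed was reintroduced and weighed at 2, 4, 6 and 24 h. Results given as mean ± SEM.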

Data set [9] relates to Rattus norvegicus. Description: Anti-inflammatory activity in LPS-induced Wistar rat assessed as increase in traveled distance at po dosed measured upto 24 hrs by open field test. It is filed as functional, organism-based. The method, boiled down: (§3)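 Adult male Wistar rats (n = 7–8 per group), overnight 8 h fast; vehicle or compound by gavage, then LPS or saline intraperitoneally. 2 h after LPS, each rat was placed in the centre of a circular open-field arena and filmed for 5 min. Distance travelled and immobility time were scored by video tracking. Results given as mean ± SEM.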

Data set [10] concerns Rattus norvegicus. Description: Anti-inflammatory activity in LPS-induced Wistar rat assessed as decrease in immobility time at po dosed measured upto 24 hrs by open field test. It is filed as functional, organism-based. The method, boiled down: as §3
In data set [11] the test system is SH-SY5Y. Description: Cytotoxicity against human SH-SY5Y cells assessed as reduction in cell viability at 80 uM incubated for 24 hrs by MTT assay. It is filed as functional. Put shortly:
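SH-SY5Y cells seeded at 2×10^4 per well, grown 24 h, then treated 24 h at 37 °C (range 2.5–80 uM). MTT 0.5 mg mL-1 in HBSS for 2 h; formazan dissolved in isopropanol, read at 570 nm (reference 690 nm). Viability relative to untreated cells; mean ± SEM of three independent experiments.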
Background: Tetrazolium assays rely on reduction of a dye to a coloured formazan, in cell work by metabolically active cells.

Sequence of Acetylcholinesterase (Electrophorus electricus) (O42275 24-633 limits assumed): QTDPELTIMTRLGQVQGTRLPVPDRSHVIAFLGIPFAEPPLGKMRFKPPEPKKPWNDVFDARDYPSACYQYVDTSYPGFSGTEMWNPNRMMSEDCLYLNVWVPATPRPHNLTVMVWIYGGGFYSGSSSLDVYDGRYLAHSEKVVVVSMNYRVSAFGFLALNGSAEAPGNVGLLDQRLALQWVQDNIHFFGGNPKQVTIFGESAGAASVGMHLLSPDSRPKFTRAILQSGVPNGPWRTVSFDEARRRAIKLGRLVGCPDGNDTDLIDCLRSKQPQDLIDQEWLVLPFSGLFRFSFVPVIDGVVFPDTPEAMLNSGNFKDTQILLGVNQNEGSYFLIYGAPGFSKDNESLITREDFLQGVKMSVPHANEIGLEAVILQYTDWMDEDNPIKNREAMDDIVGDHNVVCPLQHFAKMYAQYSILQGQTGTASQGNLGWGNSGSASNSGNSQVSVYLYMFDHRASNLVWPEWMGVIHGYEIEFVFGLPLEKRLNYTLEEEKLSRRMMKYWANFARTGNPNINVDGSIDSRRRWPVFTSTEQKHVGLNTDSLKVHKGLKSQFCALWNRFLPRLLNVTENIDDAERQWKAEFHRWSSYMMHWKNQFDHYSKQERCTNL

For `O=C(CN1C(=O)c2ccccc2C1=O)N1CCN(Cc2ccc(Br)cc2)CC1`, the inhibition was 8.38% in data set [1] and -1.37% in [2].
Take `O=C(CN1C(=O)c2ccccc2C1=O)N1CCN(c2ccncc2)CC1`: the inhibition at 10 µM was 39% in the data set with THP-1 [3] and 43% with THP-1 [4]. For the same compound, the inhibition is 85% in data set [1] and -4.47% in data set [2]. The same compound had an IC50 against Acetylcholinesterase of 3.15 µM. In addition, the figures for the Papp in [5] and in data set [6] (read-out: permeability) were 13.9 ×10⁻⁶ cm/s and 3.15 ×10⁻⁶ cm/s, respectively. Besides, in data set [6], the Fa came out at 69.8%. Further, the result in the data set with SH-SY5Y [7], in the data set on Rattus norvegicus [8], in the data set on Rattus norvegicus [9] and in the data set with Rattus norvegicus [10] was Active.
For `COc1ccc(CN2CCN(C(=O)CN3C(=O)c4ccccc4C3=O)CC2)cc1`, the inhibition in [1] is 17.1%; in data set [2], 25.4%.
In the case of `Cc1ccc(N2CCN(C(=O)CN3C(=O)c4ccccc4C3=O)CC2)cc1`, the inhibition in data set [1] is 11.6%; in [2], 0.3%.
Taken in the same sequence, the figures for `O=C(CN1C(=O)c2ccccc2C1=O)N1CCN(Cc2ccc(Cl)cc2)CC1` were 7.82% and 1.26%.
Turning to `O=C(CN1C(=O)c2ccccc2C1=O)N1CCN(c2ccc(Cl)cc2)CC1`, the inhibition in [1] was 8.11%; in data set [2] it was -2.09%. In addition, the Activity in the data set with SH-SY5Y [11] came out at 50%.
For `O=C(CN1C(=O)c2ccccc2C1=O)N1CCN(c2ccc([N+](=O)[O-])cc2)CC1`, the figures for the inhibition in data set [1] and in data set [2] were 16.9% and -4.97%, respectively.
`O=C(CN1C(=O)c2ccccc2C1=O)N1CCN(c2ncccn2)CC1`: the inhibition in data set [1] was 39.6%; in data set [2] it was -5.36%. Moreover, the Activity with SH-SY5Y [11] came out at 50%.

By inhibition is commonly meant the change of the read-out against control, counted positive when it falls. By IC50 is commonly meant the point on the concentration scale where inhibition reaches its midpoint.
